The nature of data set [1]: Maximum concentration determined in monkeys dosed intravenously with 30 mg/kg. As to conditions: simiiformes, in vivo, iv. Further details: dose 30 mg/kg, route intravenous. The class given is ADME, organism-based. The procedure, abridged: (§1)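 Male rhesus monkeys (n = 4) received 30 mg/kg iv in 0.9% saline. Cephalic-vein plasma was sampled over 8 h, and 0–24 h cumulative urine was collected in metabolism cages into 0.1 M sodium citrate, pH 6.5. Antibacterial activity was quantified by agar well diffusion bioassay against plasma- or citrate-based standard curves. Half-life was 0.693/β from the terminal phase, and urinary recovery was % of administered dose.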

The nature of data set [2]: Maximum concentration determined in rats dosed intravenously with 20 mg/kg. Type of data set: ADME, organism-based. Further details: dose 20 mg/kg, route intravenous. Particulars: rat, in vivo, iv. In short, it runs like this: (§2)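 Male Sprague–Dawley rats (n = 4) were given 20 mg/kg iv in 0.9% saline through a jugular cannula, with serial plasma samples and cumulative urine collected over 6 h. Urine was collected into 0.1 M citrate, pH 6.5, and samples were stored at -70 °C. Drug was measured by agar well diffusion bioassay (E. coli ATCC4157 or M. luteus ATCC9241) against spiked standard curves. Half-life was 0.693/β from the terminal slope, and urinary recovery was % of dose.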

The species named for data set [3] is Homo sapiens. The experiment in a line: (§3) In vitro plasma protein binding was evaluated by using Human plasma at 20 ug/mL. Type of data set: ADME. In short, it runs like this:
(§4)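 Binding was measured by ultrafiltration (Centrifree micropartition) in pooled plasma (ICR mouse, Sprague–Dawley rat, rhesus monkey or human) at a drug concentration of 20 μg/mL.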

The next data set relates to Rhesus monkey. The experiment in a line: In vitro plasma protein binding was evaluated by using rhesus monkey at 20 ug/mL. Type of data set: ADME, Macaca mulatta. In short, it runs like this:
as §4

The species entered for a further data set is Mus musculus. Nature of the data set: In vitro plasma protein binding was evaluated using ICR mouse at 20 ug/mL. Type of data set: ADME. The procedure, abridged:
as §4

A short description of data set [4]: Percent urinary recovery (as total antibacterial activity) in monkeys dosed intravenously with 30 mg/kg. The class given is ADME, organism-based, Urine. Further details: dose 30 mg/kg, route intravenous. As to conditions: simiiformes, in vivo, iv. The procedure, abridged: as §1
For data set [5], the system named is Rattus norvegicus. Nature of the data set: Percent urinary recovery (as total antibacterial activity) in rats dosed intravenously with 20 mg/kg. Type of data set: ADME, organism-based, Urine. Also on record: dose 20 mg/kg, route intravenous. Particulars: in vivo, iv. In short, it runs like this:
as §2

Data set [6] in a line: Half-life determined in monkeys dosed intravenously with 30 mg/kg. Type of data set: ADME, organism-based. Also on record: dose 30 mg/kg, route intravenous. As to conditions: simiiformes, in vivo, iv. In short, it runs like this:
as §1

A short description of data set [7]: Half-life determined in rats dosed intravenously with 20 mg/kg. Further details: dose 20 mg/kg, route intravenous. The class given is ADME, organism-based. As to conditions: rat, in vivo, iv. In short, it runs like this: as §2
The next data set concerns Escherichia coli. The experiment in a line: In vitro evaluation of antimicrobial activity against Escherichia coli EC14 strain. The class given is functional.
The test system of the next data set is Enterobacter cloacae. The experiment in a line: In vitro evaluation of antimicrobial activity against Enterobacter cloacae EB5 strain. Type of data set: functional.
Another data set has as its system Haemophilus influenzae. The experiment in a line: In vitro antimicrobial activity against Haemophilus influenzae C.L. strain. Type of data set: functional.
The next data set relates to Klebsiella. Nature of the data set: In vitro antimicrobial activity against Klebsiella X26 strain. Type of data set: functional.
Data set [8] concerns Staphylococcus aureus. Nature of the data set: In vitro evaluation of antimicrobial activity against 31 strains of heteroresistant Staphylococcus aureus in trypticase soy broth with 4% sodium chloride. Type of data set: functional.
For data set [9], the system named is Staphylococcus aureus. The experiment in a line: In vitro evaluation of antimicrobial activity against heteroresistant Staphylococcus aureus ST 430 strain in trypticase soy broth. The class given is functional.
Data set [10] has as its system Staphylococcus aureus. The experiment in a line: In vitro evaluation of antimicrobial activity against heteroresistant Staphylococcus aureus ST 430 strain in trypticase soy broth with 4% sodium chloride. The class given is functional.
Data set [11] relates to Pseudomonas aeruginosa. Nature of the data set: Antimicrobial activity against Pseudomonas PS18 strain. The class given is functional.
Data set [12] deals with Pseudomonas aeruginosa. The experiment in a line: In vitro antimicrobial activity against Pseudomonas X239 strain. Type of data set: functional.
In data set [13] the test system is Staphylococcus epidermidis. The experiment in a line: In vitro antimicrobial activity against Staphylococcus epidermidis 222 strain. The class given is functional.
Data set [14] deals with Staphylococcus epidermidis. Nature of the data set: In vitro antimicrobial activity against Staphylococcus epidermidis 270 strain. The class given is functional.
For data set [15], the system named is Staphylococcus aureus. The experiment in a line: In vitro antimicrobial activity against Staphylococcus aureus S13E strain. Type of data set: functional.
Data set [16] concerns Staphylococcus aureus. The experiment in a line: In vitro antimicrobial activity against Staphylococcus aureus X400 strain. Type of data set: functional.
In another data set the test system is Streptococcus pneumoniae. Nature of the data set: In vitro antimicrobial activity against Streptococcus pneumoniae PARK strain. The class given is functional.
For data set [17], the species on record is Rattus norvegicus. Nature of the data set: (§5) In vitro plasma protein binding was evaluated using Sprauge-Dawley rat at 20 ug/mL. The class given is ADME. The procedure, abridged: as §4
Data set [18] has as its system Staphylococcus aureus. Nature of the data set: In vitro antimicrobial activity against Staphylococcus aureus X1.1 strain. The class given is functional.
The species named for data set [19] is Homo sapiens. Described as §3. Type of data set: functional. In short, it runs like this:
as §4

Data set [20] is filed under the species Rattus norvegicus. The description is as §5. Type of data set: functional. The procedure, abridged:
as §4

The Cmax is the maximum level reached in the sampled fluid or tissue. A word on the half-life: it is how long it takes for the measured level to halve. In the case of `Nc1nc(/C(=N\OCCF)C(=O)N[C@@H]2C(=O)N3C(C(=O)[O-])=C(Sc4nc5cnccc5s4)CC[C@H]23)cs1.[Na+]`, the Cmax in [1] stood at 343 µg/mL; in [2], 56.7 µg/mL. The Bound worked out at 96.6% in the data set filed under Homo sapiens [3], 98.5% with Rhesus monkey, 88.5% in the data set listed under Mus musculus and 95% in the data set filed under Rattus norvegicus [17]. Further, the Recovery in data set [4] was 46.8%; with Rattus norvegicus [5], 37.2%. In addition, the half-life was 58.4 min in [6] and 35.1 min in data set [7]. Also, the MIC against Escherichia coli turned out to be 0.06 µg/mL; against Enterobacter cloacae it was 1 µg/mL; with Haemophilus influenzae, 0.03 µg/mL; against Klebsiella, 0.03 µg/mL; with Staphylococcus aureus [8], 2.6 µg/mL; with Staphylococcus aureus [9], 0.5 µg/mL. Moreover, the MIC came out at 1 µg/mL in the data set with Staphylococcus aureus [10]; 32 µg/mL with Pseudomonas aeruginosa [11]; 32 µg/mL with Pseudomonas aeruginosa [12]; 0.5 µg/mL in data set [13]; 2 µg/mL in data set [14]; 0.5 µg/mL with Staphylococcus aureus [15]. Also, the results for the MIC against Staphylococcus aureus [16], in the data set with Streptococcus pneumoniae and against Staphylococcus aureus [18] were 4 µg/mL, below 0.008 µg/mL and 0.125 µg/mL, respectively.
Turning to `CO/N=C(\C(=O)N[C@@H]1C(=O)N2C(C(=O)O)=C(CSc3nc(=O)c(O)nn3C)CS[C@H]12)c1csc(N)n1` [CEFTRIAXONE], the results for the Bound in the data set listed under Homo sapiens [19] and in the data set filed under Rattus norvegicus [20] were 94% and 88.5%, respectively.

The record behind these values is ChEMBL document CHEMBL1127066, “Discovery and structure-activity relationship of a series of 1-carba-1-dethiacephems exhibiting activity against methicillin-resistant Staphylococcus aureus” (J Med Chem, 1993).
